Laboratory results published in ChEMBL document CHEMBL1143090, “Structure-activity relationship and liver microsome stability studies of pyrrole necroptosis inhibitors” (Bioorg Med Chem Lett, 2008).
Blank lines part the entries; values can stand above or below the compound they belong to. Activity calls are given as the source filed them. The calls are words filed in the database; no cut-off is given here.

Experiments:
Jurkat [1] = test: Inhibition of TNF-alpha-induced necroptosis in FADD-deficient human Jurkat T cells; type: functional, cell-based
How it was run: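 FADD-deficient variant of human Jurkat T cells given 10 ng/mL human TNF-α alongside increasing test compound concentrations for 24 h. Viability read by ATP-based assay; EC50 from the concentration series.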

[2] = Metabolic stability assessed as half life in mouse liver microsomes; type: ADME, Microsome
How it was run: (§1)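 Pooled mouse liver microsomes (0.5 mg/mL protein) with 3 µM final compound and 1 mM NADPH, sampled at 0, 5, 15, 30, 60 min; no-NADPH incubation as negative control. Methanol quench, LC/MS (N=3) against internal standard; ln peak-area ratio vs time slope gives k, t1/2 = 0.693/k, CLint = V(0.693)/t1/2.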

[3] = Intrinsic clearance in mouse liver microsome; type: ADME; conditions: liver microsomes; how it was run: as §1
Jurkat [4] = test: Inhibition of necroptosis in TNF-alpha-induced human Jurkat T cells assessed as cell viability at 30 uM after 24 hrs; type: functional, cell-based
How it was run: (§2)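 FADD-deficient Jurkat, L929 and mouse adult lung fibroblast cells exposed 24 hr to 10 ng/mL human TNF-α and/or 100 µM zVAD.fmk, with compound at 30 µM. ATP-based viability, normalized to compound-treated cells without necroptotic stimulus (100%); N = 2, standard deviation.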

L929 [5] = test: Inhibition of necroptosis in zVAD-induced mouse L929 cells assessed as cell viability at 30 uM after 24 hrs; type: functional, cell-based; how it was run: as §2
L929 [6] = test: Inhibition of necroptosis in TNF-alpha-induced mouse L929 cells assessed as cell viability at 30 uM after 24 hrs; type: functional, cell-based; how it was run: as §2
Mus musculus = species on record: Mus musculus; test: Inhibition of necroptosis in zVAD-induced mouse fibroblast assessed as cell viability at 30 uM after 24 hrs; type: functional; how it was run: as §2

Structure (SMILES): CC(C)n1cccc1C(=O)NCc1c(F)cccc1Cl
EC50 (Jurkat [1]): 0.44 µM

Structure (SMILES): CCn1c(Br)ccc1C(=O)NCc1c(F)cccc1Cl
EC50 (Jurkat [1]): 2.4 µM

half-life [2]: 3.23 h
microsomal CLint [3]: 7.13 µL/min/mg
Structure (SMILES): Cc1ccccc1C(=O)NCc1c(F)cccc1Cl

Structure (SMILES): Cc1ccn(C(C)C)c1C(=O)NCc1c(F)cccc1Cl
EC50 (Jurkat [1]): 7.8 µM

Structure (SMILES): Cn1c(C#N)ccc1C(=O)NCc1c(F)cccc1Cl
EC50 (Jurkat [1]): 0.34 µM

Structure (SMILES): Cc1ccn(C)c1C(=O)NCc1c(F)cccc1Cl
EC50 (Jurkat [1]): > 20 µM

Structure (SMILES): Cn1c(Cl)ccc1C(=O)NCc1c(F)cccc1Cl
EC50 (Jurkat [1]): 0.74 µM

Structure (SMILES): Cc1cc[nH]c1C(=O)NCc1c(F)cccc1Cl
EC50 (Jurkat [1]): 4.9 µM

Structure (SMILES): Cn1cc(C#N)cc1C(=O)NCc1c(F)cccc1Cl
EC50 (Jurkat [1]): > 20 µM

Structure (SMILES): CN(Cc1c(F)cccc1Cl)C(=O)c1cccn1C
EC50 (Jurkat [1]): > 20 µM

Structure (SMILES): CC(C)n1cc(C#N)cc1C(=O)NCc1c(F)cccc1Cl
EC50 (Jurkat [1]): > 20 µM

Structure (SMILES): CCn1c(C#N)ccc1C(=O)NCc1c(F)cccc1Cl
EC50 (Jurkat [1]): 1.9 µM

Structure (SMILES): CC(C)n1cccc1C(=O)N[C@@H](C)c1c(F)cccc1Cl
EC50 (Jurkat [1]): 0.52 µM

Structure (SMILES): CC(C)n1c(C#N)ccc1C(=O)NCc1c(F)cccc1Cl
EC50 (Jurkat [1]): 1.4 µM

Structure (SMILES): CC(c1ccccc1)n1cccc1C(=O)NCc1c(F)cccc1Cl (centres undefined)
EC50 (Jurkat [1]): > 20 µM

Structure (SMILES): CC(NC(=O)c1cccn1C(C)C)c1c(F)cccc1Cl (racemic)
EC50 (Jurkat [1]): 2.1 µM

Structure (SMILES): CN1C(=O)C(Cc2c[nH]c3ccccc23)NC1=S (racemic) [NECROSTATIN]
EC50 (Jurkat [1]): 0.05 µM
Activity (Jurkat [4]): Active
Activity (L929 [5]): Active
Activity (L929 [6]): Active
Activity (Mus musculus): Active

Structure (SMILES): Cn1c(C#N)ccc1S(=O)(=O)NCc1c(F)cccc1Cl
EC50 (Jurkat [1]): > 20 µM

Structure (SMILES): CCCCC(NC(=O)c1cccn1C(C)C)c1c(F)cccc1Cl (racemic)
EC50 (Jurkat [1]): > 20 µM

Structure (SMILES): O=C(NCc1c(F)cccc1Cl)c1cccn1Cc1ccccc1
EC50 (Jurkat [1]): > 20 µM

Structure (SMILES): O=C(NCc1c(F)cccc1Cl)c1ccc[nH]1
EC50 (Jurkat [1]): > 20 µM

Structure (SMILES): Cn1cccc1C(=O)NCc1c(F)cccc1Cl
EC50 (Jurkat [1]): 0.9 µM

Structure (SMILES): CC(C)n1cccc1C(=O)N[C@H](C)c1c(F)cccc1Cl
EC50 (Jurkat [1]): > 20 µM

half-life [2]: 0.542 h
microsomal CLint [3]: 42.6 µL/min/mg
Structure (SMILES): C[C@H](NC(=O)c1snnc1C1CC1)c1c(F)cccc1Cl
Activity (Jurkat [4]): Active
Activity (L929 [5]): Active
Activity (L929 [6]): Active
Activity (Mus musculus): Active
